Assay results as given in ChEMBL document CHEMBL1124962, “Synthesis and structure-affinity of a series of 7 alpha-undecylestradiol derivatives: a potential vector for therapy and imaging of estrogen-receptor-positive cancers” (J Med Chem, 1990).

What was measured:
[1] = target: T1, Estrogen receptor (Bos taurus) (UniProt Q9XSB5+P49884); assay: Ratio of displacement of 17-beta-[3H]-estradiol from calf uterine estrogen receptor compared to 17-beta-estradiol after 12 hr incubation; format: protein assay
In short: (§1)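 Calf uterine cytosol (105000g, 60 min, 4 °C spin of homogenate in 5 mM sodium phosphate pH 7.5, 10 mM monothioglycerol, 10% glycerol; 0.68 mg protein in final mix) incubated at 4 °C without DMF with 10⁻⁹ M 17β-[³H]estradiol and nine competitor concentrations (3 × 10⁻¹²–10⁻⁶ M), triplicates. Dextran-coated charcoal separation, supernatant counted. RBA = IC50 ratio of estradiol to competitor ×100, mean of ≥3 experiments.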

[2] = target: T1, Estrogen receptor (Bos taurus); assay: Ratio of displacement of 17-beta-[3H]-estradiol from calf uterine estrogen receptor compared to 17-beta-estradiol after 20 hr incubation; format: protein assay; in short: as §1

Work on C[C@]12CC[C@@H]3c4ccc(O)cc4C[C@@H](CCCCCCCCCCCCl)[C@H]3[C@@H]1CC[C@@H]2O yielded a relative binding affinity (RBA) [1] of 0.7 and a relative binding affinity (RBA) [2] of 0.7.
In the case of C[C@]12CC[C@@H]3c4ccc(O)cc4C[C@@H](CCCCCCCCCCCOc4ccc(I)cc4)[C@H]3[C@@H]1CC[C@@H]2O, the relative binding affinity (RBA) [1] is reported as 0.1 and the relative binding affinity (RBA) [2] is reported as 0.09.
Work on C=CCCCCCCCCC[C@@H]1Cc2cc(O)ccc2[C@H]2CC[C@]3(C)[C@@H](O)CC[C@H]3[C@H]12 yielded a relative binding affinity (RBA) [1] of 0.09 and a relative binding affinity (RBA) [2] of 0.09.
C[C@]12CC[C@@H]3c4ccc(O)cc4C[C@@H](CCCCCCCCCCCOc4ccccc4)[C@H]3[C@@H]1CC[C@@H]2O showed a relative binding affinity (RBA) [1] of 0.1 and a relative binding affinity (RBA) [2] of 0.1.
Work on C[C@]12CC[C@@H]3c4ccc(O)cc4C[C@@H](CCCCCCCCCCCO)[C@H]3[C@@H]1CC[C@@H]2O yielded a relative binding affinity (RBA) [1] of 2.9 and a relative binding affinity (RBA) [2] of 2.
Molecule C[C@]12CC[C@@H]3c4ccc(O)cc4CC[C@H]3[C@@H]1C[C@@H](I)[C@@H]2O has a relative binding affinity (RBA) [1] of 22.1 and a relative binding affinity (RBA) [2] of 27.1.
Molecule C[C@]12CC[C@@H]3c4ccc(O)cc4C[C@@H](CCCCCCCCCCCBr)[C@H]3[C@@H]1CC[C@@H]2O has a relative binding affinity (RBA) [1] of 0.05 and a relative binding affinity (RBA) [2] of 0.2.
C[C@]12CC[C@@H]3c4ccc(O)cc4C[C@@H](CCCCCCCCCCCF)[C@H]3[C@@H]1CC[C@@H]2O gave a relative binding affinity (RBA) [1] of 1.3 and a relative binding affinity (RBA) [2] of 1.5.
For C[C@]12CC[C@@H]3c4ccc(O)cc4C[C@@H](CCCCCCCCCCCI)[C@H]3[C@@H]1CC[C@@H]2O, the relative binding affinity (RBA) [1] was 0.04 and the relative binding affinity (RBA) [2] was 0.1.
